Experimental data pooled from the literature.
Protocols differ between the studies behind these lines.
Matrix: plasma

O=C1CCC(N2Cc3cc(C4CCN(Cc5ccccc5)CC4)ccc3C2=O)C(=O)N1 (centres unmarked) — Tmax (male Sprague-Dawley rat; intravenous, 1 mg/kg): 0.14 h
CCCc1nc2c(C)cc(-c3nc4ccccc4n3C)cc2n1Cc1ccc(-c2ccccc2C(=O)O)cc1 — Tmax (male Sprague-Dawley rat; oral, 8 mg/kg, single dose): 3.5 h
C1=C/COCc2cc(ccc2OCCN2CCCC2)Nc2nccc(n2)-c2cccc(c2)COC/1 — Tmax (male Sprague-Dawley rat; oral, 36 mg/kg): 8.67 h
CONC(=O)c1cccc2c1cc(C)n2-c1nc2c(c(NCc3ccccc3)n1)CCCN2 — Tmax (male Sprague-Dawley rat; oral, 10 mg/kg, single dose): 0.25 h
CC[C@@H]([C@H](C)O)n1ncn(-c2ccc(N3CCN(c4ccc(OC[C@@H]5CO[C@@](Cn6cncn6)(c6ccc(F)cc6F)C5)cc4)CC3)cc2)c1=O — Tmax (Sprague-Dawley rat; oral, 40 mg/kg): 3.05 h
C[C@H]1Oc2cc(cnc2N)-c2c(nn(C)c2C#N)CN(C)C(=O)c2ccc(F)cc21 — Tmax (male Sprague-Dawley rat; oral, 50 mg/kg, single dose): 11.4 h
CCOc1c([C@H](C)n2nc(C)c3c(N)ncnc32)cc(Cl)c(F)c1[C@@H]1CNC(=O)C1 — Tmax (male Sprague-Dawley rat; oral, 2 mg/kg, single dose): ~2.42 h
C=CC(=O)N1CCC([C@@H]2CCNc3c(C(N)=O)c(-c4ccc(Oc5ccccc5)cc4)nn32)CC1 — Tmax (Sprague-Dawley rat; oral, 16 mg/kg): 1.5 h
COc1cc(-c2cc(C(C)=O)n3ccccc23)c(OC)cc1Cn1ccnc1 — Tmax (male Sprague-Dawley rat; oral, 5 mg/kg): 0.5 h
C=CC(=O)N1CCC[C@@H](n2nc(-c3ccc(Oc4ccccc4)cc3)c3c(N)ncnc32)C1 — Tmax (male Wistar rat; oral, 40 mg/kg): 2 h
CCCCCCCCCC(=O)N[C@@H](Cc1c[nH]c2ccccc12)C(=O)N[C@H](CC(N)=O)C(=O)N[C@@H](CC(=O)O)C(=O)N[C@@H]1C(=O)NCC(=O)N[C@@H](CCCN)C(=O)N[C@@H](CC(=O)O)C(=O)N[C@H](C)C(=O)N[C@@H](CC(=O)O)C(=O)NCC(=O)N[C@H](CO)C(=O)N[C@@H]([C@H](C)CC(=O)O)C(=O)N[C@@H](CC(=O)c2ccccc2N)C(=O)O[C@@H]1C — Tmax (male Wistar rat; subcutaneous, 125 mg/kg, single dose): 5 h
COc1ccc(N(Cc2csc(-c3ccccc3)n2)C(=O)CCCCCC(=O)NO)cc1 — Tmax (female Sprague-Dawley rat; intravenous, 5 mg/kg): 0.08 h
C[C@@]12C[C@@]3(O)O[C@@H](O1)[C@]1(COC(=O)c4ccccc4)[C@H]3C[C@@]12O[C@@H]1O[C@H](CO)[C@@H](O)[C@H](O)[C@H]1O — Tmax (male Sprague-Dawley rat; oral, 80 mg/kg): 0.506 h
CCCCC(=O)Nc1ccc(-c2ccc3ncn(CCC)c(=O)c3c2)cn1 — Tmax (male rat; oral, 10 mg/kg): 0.25 h
CN(C)C(=O)c1cc2cnc(Nc3ccc(N4CCNCC4)cn3)nc2n1C1CCCC1 — Tmax (male Sprague-Dawley rat; intraperitoneal, 100 mg/kg): 0.5 h
CCN(CC)Cc1ccc2cc(COC(=O)Nc3ccc(C(=O)NO)cc3)ccc2c1 — Tmax (male Sprague-Dawley rat; oral, 10 mg/kg): ~1.72 h
C[C@H]1[C@@H](O)O[C@@H]2O[C@@]3(C)CC[C@H]4[C@H](C)CC[C@@H]1[C@@]24OO3 — Tmax (male Sprague-Dawley rat; oral, 10 mg/kg): 0.75 h
